# Square brackets hold non-standard residues; d marks the D form. Peptide text beside a SMILES is read from it. * marks the point of attachment. ξ: configuration not given here. Tyr(Nα,Nα-Bn2) = O=C([C@H](Cc1ccc(O)cc1)N(Cc1ccccc1)Cc1ccccc1)*; Tyr(Nα,Nα-allyl2) = C=CCN(CC=C)[C@@H](Cc1ccc(O)cc1)C(=O)*; X1 = O=C(C(Cc1ccc(O)cc1)N(Cc1ccccc1)Cc1ccccc1)*; Phe(4-NH2) = Nc1ccc(C[C@H](N)C(=O)O)cc1; Aib = CC(C)(N)C(=O)O; BrAc = O=C(CBr)*; ξA = CC(N)C(=O)O
# Key:
# [1] = target: Delta-type opioid receptor (Mus musculus, UniProt P32300); test: Binding affinity was measured in cloned Opioid receptor delta 1 expressed in CHO cells using [3H]- DPDPE as radioligand.; type: cell-based
# Chain of Delta-type opioid receptor (P32300 whole entry): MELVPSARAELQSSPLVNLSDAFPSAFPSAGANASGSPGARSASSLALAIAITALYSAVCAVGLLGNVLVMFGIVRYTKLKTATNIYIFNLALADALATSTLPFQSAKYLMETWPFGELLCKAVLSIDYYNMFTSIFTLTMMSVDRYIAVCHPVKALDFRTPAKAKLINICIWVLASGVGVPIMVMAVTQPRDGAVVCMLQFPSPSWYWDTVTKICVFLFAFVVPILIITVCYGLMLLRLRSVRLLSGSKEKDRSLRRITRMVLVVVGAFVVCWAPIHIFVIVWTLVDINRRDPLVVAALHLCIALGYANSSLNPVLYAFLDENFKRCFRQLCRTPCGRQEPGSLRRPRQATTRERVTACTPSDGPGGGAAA
# In short: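 Mouse δ receptor stably expressed in CHO cells; washed membranes (100 µg protein) incubated 90 min at 22 °C in 50 mM Tris pH 7.4 with 3 mM Mg2+ and peptidase inhibitors (bestatin, captopril, L-leucyl-L-leucine). [3H]DPDPE at 0.5-0.8 nM; nonspecific binding with 10 µM DPDPE. Filtration on PEI-soaked GF/B, scintillation counting.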
# [2] = target: Mu-type opioid receptor (Rattus norvegicus, UniProt P33535); test: Binding affinity was measured in cloned Opioid receptor mu 1 expressed in CHO cells using [3H]- DAMGO as radioligand.; type: cell-based
# Chain of Mu-type opioid receptor (P33535 whole entry, looked up): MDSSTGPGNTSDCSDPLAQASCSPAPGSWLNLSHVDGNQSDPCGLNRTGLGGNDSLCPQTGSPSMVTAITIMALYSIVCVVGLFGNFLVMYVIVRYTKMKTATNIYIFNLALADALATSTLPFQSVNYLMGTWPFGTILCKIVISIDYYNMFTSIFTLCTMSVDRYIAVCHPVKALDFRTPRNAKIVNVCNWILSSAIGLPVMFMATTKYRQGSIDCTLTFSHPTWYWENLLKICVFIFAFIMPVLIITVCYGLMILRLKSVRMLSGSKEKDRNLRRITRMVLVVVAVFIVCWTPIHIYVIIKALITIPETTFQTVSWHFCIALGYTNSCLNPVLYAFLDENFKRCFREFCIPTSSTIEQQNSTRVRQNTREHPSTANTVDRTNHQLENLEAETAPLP
# In short: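 Rat µ receptor stably expressed in CHO cells; membranes (100 µg protein) incubated 90 min at 22 °C in 50 mM Tris pH 7.4 with 3 mM Mg2+ and bestatin, captopril, L-leucyl-L-leucine. [3H]DAMGO at 0.5-0.8 nM; nonspecific binding with 10 µM DAMGO. Filtration on PEI-presoaked GF/B filters, scintillation counting.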
# [3] = tested on: mu (Rattus norvegicus) & delta (Mus musculus) opioid receptors; test: Ratio of IC50 against mu opioid receptor to that of delta opioid receptor
Compound,IC50 [1] [nM],IC50 [2] [nM],Ratio [3]
CC(C)C[C@H](NC(=O)[C@H](Cc1ccc(N=C=S)cc1)NC(=O)CNC(=O)CNC(=O)[C@H](Cc1ccc(O)cc1)N(Cc1ccccc1)Cc1ccccc1)C(=O)O,34.9,1900,54
CC(C)C[C@H](NC(=O)[C@H](Cc1ccc(NCCl)cc1)NC(=O)CNC(=O)CNC(=O)[C@H](Cc1ccc(O)cc1)N(Cc1ccccc1)Cc1ccccc1)C(=O)O,145,19000,131
C=CCN(CC=C)[C@@H](Cc1ccc(O)cc1)C(=O)NC(C)(C)C(=O)NC(C)(C)C(=O)N[C@@H](Cc1ccccc1)C(=O)N[C@@H](CC(C)C)C(=O)O (HELM PEPTIDE1{[C=CCN(CC=C)[C@@H](Cc1ccc(O)cc1)C(=O)[*:2]].[Aib].[Aib].F.L}$$$$V2.0),703,18900,27
CC(C)C[C@H](NC(=O)[C@H](Cc1ccccc1)NC(=O)CNC(=O)CNC(=O)[C@H](Cc1ccc(O)cc1)N(Cc1ccccc1)Cc1ccccc1)C(=O)O (HELM PEPTIDE1{[O=C([C@H](Cc1ccc(O)cc1)N(Cc1ccccc1)Cc1ccccc1)[*:2]].G.G.F.L}$$$$V2.0),78.2,1600,20
CC(C)C[C@H](NC(=O)[C@H](Cc1ccc(NC(=O)CBr)cc1)NC(=O)CNC(=O)CNC(=O)C(Cc1ccc(O)cc1)N(Cc1ccccc1)Cc1ccccc1)C(=O)O (stereo partly drawn) (X1-GG[Phe(4-NH2)](BrAc)L-OH),,,61
"CC(C)C[C@H](NC(=O)[C@H](Cc1ccc(NC(=O)CBr)cc1)NC(=O)CNC(=O)CNC(=O)[C@H](Cc1ccc(O)cc1)N(Cc1ccccc1)Cc1ccccc1)C(=O)O ({Tyr(Nα,Nα-Bn2)}-GG[Phe(4-NH2)](BrAc)L-OH)",149,9100,
"C=CCN(CC=C)[C@@H](Cc1ccc(O)cc1)C(=O)NC(C)(C)C(=O)NC(C)C(=O)N[C@@H](Cc1ccc(N)cc1)C(=O)N[C@@H](CC(C)C)C(=O)O (stereo partly drawn) ({Tyr(Nα,Nα-allyl2)}-[Aib][ξA][Phe(4-NH2)]L-OH)",1390,87700,63
"C=CCN(CC=C)[C@@H](Cc1ccc(O)cc1)C(=O)NC(C)C(=O)NC(C)C(=O)N[C@@H](Cc1ccc(NC(=O)CBr)cc1)C(=O)N[C@@H](CC(C)C)C(=O)O (stereo partly drawn) ({Tyr(Nα,Nα-allyl2)}-[ξA][ξA][Phe(4-NH2)](BrAc)L-OH)",392,> 10000,

# Source: ChEMBL document CHEMBL1133472, “Synthesis and evaluation of N,N-dialkyl enkephalin-based affinity labels for delta opioid receptors” (J Med Chem, 2000)
